In brackets after ≈: the same amount, converted by molar mass. Like-named read-outs stand apart in the source and are kept apart here.
Tests used:
[1] = system: K. pneumoniae NB29017 co-cultured with T. pyriformis; assay: T. pyriformis/K. pneumoniae; type: cell-based, Klebsiella pneumoniae; conditions: for activity in the Tp/Kp assay: manual pilot screens and D1 analog set
[2] = Cytotoxicity in K562 cells; type: cell-based; conditions: human
Staphylococcus aureus = assay: Antibacterial MIC, Gram-positive control; type: cell-based; conditions: read-out: MIC Sa
K. pneumoniae NB29017 = assay: Qualitative inhibition of mucoid appearance of colonies on solid LB agar; type: cell-based, Klebsiella pneumoniae; conditions: 4 fully mucoid, 0 nonmucoid, by eye
Procedure, shortened: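 Test compound dissolved in DMSO (12.8 mg/mL stock) and mixed into melted LB agar at 0–16 μg/mL final, then set in six-well plates. Mucoid wild-type NB29017 streaked for single colonies in each well. Plates incubated 18 h at 37 °C, then 2 h at 4 °C. Mucoid appearance scored by eye from 0 (none) to 4 (normal hypermucoid).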

Red blood cell hemolysis = type: cell-based, sheep; conditions: sheep, erythrocytes from defibrinated sheep blood, pH 7.5
[3] = read-out: IC50 Tp/Kp, Table 1, freshly dissolved powder, top concentration 20 μM
[4] = read-out: Tp/Kp IC50, Table 2, expressed as μg/mL for comparison to agar values

SMILES	activity in the Tp/Kp assay [1]	IC50 [2] [µM]	IC50 [1, 3] [µM]	IC50 [1, 4] [µg/mL]	MIC (Staphylococcus aureus) [µg/mL]	qualitative score on solid medium (K. pneumoniae NB29017; 1 μg/mL compound in agar)	qualitative score on solid medium (K. pneumoniae NB29017; 2 μg/mL compound in agar)	qualitative score on solid medium (K. pneumoniae NB29017; 4 μg/mL compound in agar)	qualitative score on solid medium (K. pneumoniae NB29017; 8 μg/mL compound in agar)	qualitative score on solid medium (K. pneumoniae NB29017; 16 μg/mL compound in agar)	hemolysis at 1 h (Red blood cell hemolysis) [%]
Oc1nc(S)nnc1-c1cccs1 [B1, OC1N=C(S)N=NC=1C2=CC=CS2]	active										
COc1nc(SC)nnc1C [Di, COc1nc(nnc1C)SC]	inactive										
Cc1cc(O)c(C)c(O)c1C(=O)O [compound 9, Cc1cc(O)c(C)c(O)c1C(O)=O]	active										
O=C(O)c1ccccc1O [compound 10, OC(=O)c1ccccc1O]	active										
Cc1cccc(O)c1C(=O)O [compound 16, Cc1cccc(O)c1C(O)=O]	active										
CCOc1ccc2nc(NC(=O)c3cc(=O)c4ccc(C)cc4o3)sc2c1 [compound 65, CCOc4ccc3N=C(NC(=O)C2=CC(=O)c1ccc(C)cc1O2)Sc3c4]		> 168	0.07	0.03	> 128	2	2	2	2	1	1.5
O=C(Nc1nnc(Cl)s1)c1ccco1 [compound 67, O=C(NC1=NN=C(Cl)S1)C2=CC=CO2]		> 557	0.49	0.11	> 128	1	0	0	0	0	1.5
Cc1cc(C)c2c(=O)cc(C(=O)Nc3nc4ccc(F)cc4s3)oc2c1 [compound 68, Cc2cc(C)c1C(=O)C=C(Oc1c2)C(=O)NC4=Nc3ccc(F)cc3S4]		> 348	0.91		> 128	3	3	1	1	1	2.2
O=C(O)c1cc(Br)ccc1F [compound 166, OC(=O)c1cc(Br)ccc1F]		> 584	1.3		> 128						2.5
CCN(CC)/C(N)=N\c1ccc(NC(=O)c2ccc(C(=O)Nc3ccc(/N=C(\N)N(CC)CC)cc3)cc2)cc1 [compound 170, CCN(CC)/C(/N)=N/c1ccc(cc1)NC(=O)c2ccc(cc2)C(=O)Nc3ccc(cc3)\N=C(\N)/N(CC)CC]		102	2.2		8 (≈ 14.7 µM)						1.9
O=[N+]([O-])c1cnc2ccc(Cl)cc2c1O [compound 182, [O-][N+](=O)c2cnc1ccc(Cl)cc1c2O]		75.4	0.42		> 128						2.4
O=C(CCCN1CCC(O)(c2ccc(Br)cc2)CC1)c1ccc(F)cc1 [compound 185, OC2(CCN(CCCC(=O)c1ccc(F)cc1)CC2)c3ccc(Br)cc3]		16.5	0.85		> 128						4.5
COC1C(OC(C)=O)CC(=O)OC(C)CC2OC2/C=C/C(=O)C(C)CC(CC=O)C1OC1OC(C)C(OC2CC(C)(O)C(OC(=O)CC(C)C)C(C)O2)C(N(C)C)C1O (stereo not shown) [compound 186, COC4C(OC2OC(C)C(OC1CC(C)(O)C(OC(=O)CC(C)C)C(C)O1)C(C2O)N(C)C)C(CC=O)CC(C)C(=O)/C=C/C3OC3CC(C)OC(=O)CC4OC(C)=O]		8.54	5.4		2 (≈ 2.38 µM)						
Cc1nc(O)n2ncc(Br)c2n1 [compound 187, CC2=NC1=C(Br)C=NN1C(O)=N2]		> 559	0.16		> 128						2.5
C=CC1(C)CC(OC(=O)CSc2ccc(N)cc2)C2(C)C(C)CCC3(CCC(=O)C32)C(C)C1O (stereo not shown) [compound 191, C=CC4(C)CC(OC(=O)CSc1ccc(N)cc1)C2(C)C(C)CCC3(CCC(=O)C23)C(C)C4O]		35.8	3.22		≤ 0.06						2

Reference: paper PMC8851646 (ACS Omega, 2022)
